For 12 molecules, MIC results are on record in ChEMBL document CHEMBL1158387, “Regioselective synthetic approaches towards 1,2,8,9-tetraazadispiro[4.1.4.2]trideca-2,9-dien-6-ones of potential antimicrobial properties” (2009).

By MIC is commonly meant the lowest concentration that inhibits growth of the organism.

Converted amounts (≈) assume the structure as drawn. The source made the active and inactive calls. The rule behind the calls is not given here.

Common to all, as to assay type: functional
One assay concerns Staphylococcus aureus. Briefly: Antibacterial activity against Staphylococcus aureus ATCC 25923 after 18 hrs by agar dilution technique. Put shortly:
(§1)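 Agar dilution per CLSI; compounds dissolved in DMSO; plates incubated at 37 °C for 18 h; MIC taken as lowest compound concentration spot with no growth. Standard ATCC strains.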
On the technique in general: Agar dilution tests growth on a series of plates holding different concentrations.

A further assay concerns Enterococcus faecalis. Description: Antibacterial activity against Enterococcus faecalis ATCC 29212 after 18 hrs by agar dilution technique. The method, boiled down:
as §1

The test system of a further assay is Streptococcus agalactiae. Briefly: Antibacterial activity against Streptococcus agalactiae […] after 18 hrs by agar dilution technique. The method, boiled down: as §1
Another assay concerns Escherichia coli. Description: Antibacterial activity against Escherichia coli ATCC 25922 after 18 hrs by agar dilution technique. Put shortly:
as §1

The test system of a further assay is Klebsiella pneumoniae. Description: Antibacterial activity against Klebsiella pneumoniae ATCC 33495 after 18 hrs by agar dilution technique. The method, boiled down: as §1
The next assay has as its system Proteus vulgaris. Briefly: Antibacterial activity against Proteus vulgaris ATCC 13315 after 18 hrs by agar dilution technique. The method, boiled down: as §1
In the next assay the test system is Candida albicans. Description: Antifungal activity against Candida albicans ATCC 20260 after 18 hrs by agar dilution technique. Put shortly:
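Agar dilution per CLSI with compounds dissolved in DMSO and spotted onto agar against ATCC standard strains. Plates were incubated at 37 °C for 18 h.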

For `O=C(O)c1cn(C2CC2)c2cc(N3CCNCC3)c(F)cc2c1=O` [CIPROFLOXACIN], the minimum inhibitory concentration (MIC) with Staphylococcus aureus (ATCC 25923, 18 h) stood at 0.3 µg/mL (≈ 0.905 µM); in the assay with Enterococcus faecalis (ATCC 29212, 18 h), 0.3 µg/mL (≈ 0.905 µM); against Streptococcus agalactiae it was 0.6 µg/mL (≈ 1.81 µM); against Escherichia coli (ATCC 25922, 18 h) it was 0.3 µg/mL (≈ 0.905 µM); in the assay on Klebsiella pneumoniae (ATCC 33495, 18 h) it was 1.3 µg/mL (≈ 3.92 µM); in the assay with Proteus vulgaris (ATCC 13315, 18 h), 0.3 µg/mL (≈ 0.905 µM). The MIC result in the assay on Candida albicans was “inactive”.
With `Cc1ccc(N2N=C(c3ccccc3)C(c3ccc(F)cc3)C23CCC2(C3=O)C(c3ccc(F)cc3)C(c3ccccc3)=NN2c2ccc(C)cc2)cc1` (centres undefined), the MIC with Staphylococcus aureus (ATCC 25923, 18 h) was 10 µg/mL (≈ 14 µM); in the assay with Enterococcus faecalis (ATCC 29212, 18 h) it was 10 µg/mL (≈ 14 µM); with Streptococcus agalactiae it was 2.5 µg/mL (≈ 3.51 µM); in the assay on Escherichia coli (ATCC 25922, 18 h), 10 µg/mL (≈ 14 µM); in the assay with Klebsiella pneumoniae (ATCC 33495, 18 h), 10 µg/mL (≈ 14 µM); in the assay with Proteus vulgaris (ATCC 13315, 18 h), 10 µg/mL (≈ 14 µM). In addition, in the assay on Candida albicans, the MIC entry was “inactive”.
For the molecule `O=C1/C(=C/c2ccc(F)cc2)CC[C@@]12[C@H](c1ccc(F)cc1)C(c1ccccc1)=NN2c1ccccc1`, the MIC with Staphylococcus aureus (ATCC 25923, 18 h) worked out at 10 µg/mL (≈ 20.4 µM); in the assay on Enterococcus faecalis (ATCC 29212, 18 h), 5 µg/mL (≈ 10.2 µM); with Streptococcus agalactiae it was 5 µg/mL (≈ 10.2 µM); against Escherichia coli (ATCC 25922, 18 h), 10 µg/mL (≈ 20.4 µM); in the assay with Klebsiella pneumoniae (ATCC 33495, 18 h), 2.5 µg/mL (≈ 5.1 µM); with Proteus vulgaris (ATCC 13315, 18 h) it was 5 µg/mL (≈ 10.2 µM). The MIC result in the assay with Candida albicans was “inactive”.
Regarding `Cc1ccc(N2N=C(c3ccccc3)C(c3ccc(Cl)cc3)C23CCC2(C3=O)C(c3ccc(Cl)cc3)C(c3ccccc3)=NN2c2ccc(C)cc2)cc1` (centres undefined), the minimum inhibitory concentration (MIC) came to 10 µg/mL (≈ 13.4 µM) against Staphylococcus aureus (ATCC 25923, 18 h); 10 µg/mL (≈ 13.4 µM) in the assay on Enterococcus faecalis (ATCC 29212, 18 h); 10 µg/mL (≈ 13.4 µM) against Streptococcus agalactiae; 10 µg/mL (≈ 13.4 µM) in the assay on Escherichia coli (ATCC 25922, 18 h); 5 µg/mL (≈ 6.7 µM) against Klebsiella pneumoniae (ATCC 33495, 18 h); 10 µg/mL (≈ 13.4 µM) against Proteus vulgaris (ATCC 13315, 18 h). Besides, in the assay on Candida albicans, the MIC entry is “inactive”.
Take `O=C1C2(CCC13C(c1ccc(F)cc1)C(c1ccccc1)=NN3c1ccccc1)C(c1ccc(F)cc1)C(c1ccccc1)=NN2c1ccccc1` (centres undefined): the MIC in the assay on Staphylococcus aureus (ATCC 25923, 18 h) was determined as 5 µg/mL (≈ 7.3 µM); with Enterococcus faecalis (ATCC 29212, 18 h), 10 µg/mL (≈ 14.6 µM); in the assay with Streptococcus agalactiae, 10 µg/mL (≈ 14.6 µM); against Escherichia coli (ATCC 25922, 18 h) it was 5 µg/mL (≈ 7.3 µM); in the assay on Klebsiella pneumoniae (ATCC 33495, 18 h), 10 µg/mL (≈ 14.6 µM); against Proteus vulgaris (ATCC 13315, 18 h), 10 µg/mL (≈ 14.6 µM). The MIC entry in the assay on Candida albicans is “inactive”.
For the molecule `O=C1C2(CCC13C(c1ccccc1)C(c1ccccc1)=NN3c1ccccc1)C(c1ccccc1)C(c1ccccc1)=NN2c1ccccc1` (centres undefined), the MIC against Staphylococcus aureus (ATCC 25923, 18 h) was determined as 1.3 µg/mL (≈ 2 µM); with Enterococcus faecalis (ATCC 29212, 18 h), 2.5 µg/mL (≈ 3.85 µM); with Streptococcus agalactiae, 2.5 µg/mL (≈ 3.85 µM); in the assay on Escherichia coli (ATCC 25922, 18 h), 10 µg/mL (≈ 15.4 µM); against Klebsiella pneumoniae (ATCC 33495, 18 h), 10 µg/mL (≈ 15.4 µM); against Proteus vulgaris (ATCC 13315, 18 h) it was 10 µg/mL (≈ 15.4 µM). Also, the MIC result with Candida albicans was “inactive”.
Consider `Cc1ccc(N2N=C(c3ccccc3)[C@@H](c3ccccc3)[C@@]23CC/C(=C\c2ccccc2)C3=O)cc1`, for which the MIC was determined as 0.6 µg/mL (≈ 1.28 µM) with Staphylococcus aureus (ATCC 25923, 18 h); 1.3 µg/mL (≈ 2.77 µM) against Enterococcus faecalis (ATCC 29212, 18 h); 1.3 µg/mL (≈ 2.77 µM) with Streptococcus agalactiae; 5 µg/mL (≈ 10.7 µM) in the assay on Escherichia coli (ATCC 25922, 18 h); 2.5 µg/mL (≈ 5.34 µM) with Klebsiella pneumoniae (ATCC 33495, 18 h); 5 µg/mL (≈ 10.7 µM) against Proteus vulgaris (ATCC 13315, 18 h). In the assay with Candida albicans, the MIC entry is “inactive”.
With `Cc1ccc(/C=C2\CC[C@]3(C2=O)[C@H](c2ccc(C)cc2)C(c2ccccc2)=NN3c2ccccc2)cc1`, the MIC worked out at 2.5 µg/mL (≈ 5.18 µM) against Staphylococcus aureus (ATCC 25923, 18 h); 5 µg/mL (≈ 10.4 µM) with Enterococcus faecalis (ATCC 29212, 18 h); 5 µg/mL (≈ 10.4 µM) with Streptococcus agalactiae; 0.6 µg/mL (≈ 1.24 µM) in the assay with Escherichia coli (ATCC 25922, 18 h); 1.3 µg/mL (≈ 2.69 µM) in the assay with Klebsiella pneumoniae (ATCC 33495, 18 h); 1.3 µg/mL (≈ 2.69 µM) against Proteus vulgaris (ATCC 13315, 18 h). Besides, in the assay with Candida albicans, the MIC result is “inactive”.
Regarding `C[C@@H]1[C@H](O)[C@@H](C)/C=C/C=C/C=C/C=C/C=C/C=C/C=C/[C@H](O[C@@H]2O[C@H](C)[C@@H](O)[C@H](N)[C@@H]2O)C[C@@H]2O[C@](O)(C[C@@H](O)C[C@@H](O)[C@H](O)CC[C@@H](O)C[C@@H](O)CC(=O)O[C@H]1C)C[C@H](O)[C@H]2C(=O)O` [AMPHOTERICIN B], the MIC result with Staphylococcus aureus, in the assay on Enterococcus faecalis, with Streptococcus agalactiae, with Escherichia coli, with Klebsiella pneumoniae and with Proteus vulgaris was “inactive” in each case. Besides, 4 µg/mL (≈ 4.33 µM) was the least that counted as inhibitory in the assay on Candida albicans (ATCC 20260, 18 h) (MIC).
Turning to `Cc1ccc(N2N=C(c3ccccc3)C(c3ccccc3)C23CCC2(C3=O)C(c3ccccc3)C(c3ccccc3)=NN2c2ccc(C)cc2)cc1` (centres undefined), the MIC is 2.5 µg/mL (≈ 3.69 µM) in the assay on Staphylococcus aureus (ATCC 25923, 18 h); 5 µg/mL (≈ 7.39 µM) in the assay with Enterococcus faecalis (ATCC 29212, 18 h); 2.5 µg/mL (≈ 3.69 µM) with Streptococcus agalactiae; 10 µg/mL (≈ 14.8 µM) against Escherichia coli (ATCC 25922, 18 h); 5 µg/mL (≈ 7.39 µM) against Klebsiella pneumoniae (ATCC 33495, 18 h); 5 µg/mL (≈ 7.39 µM) in the assay with Proteus vulgaris (ATCC 13315, 18 h). Further, the MIC result with Candida albicans was “inactive”.
For `O=C1C2(CCC13C(c1ccc(Cl)cc1)C(c1ccccc1)=NN3c1ccccc1)C(c1ccc(Cl)cc1)C(c1ccccc1)=NN2c1ccccc1` (centres undefined), the MIC with Staphylococcus aureus (ATCC 25923, 18 h) is 10 µg/mL (≈ 13.9 µM); in the assay with Enterococcus faecalis (ATCC 29212, 18 h), 10 µg/mL (≈ 13.9 µM); against Streptococcus agalactiae, 10 µg/mL (≈ 13.9 µM); against Escherichia coli (ATCC 25922, 18 h), 10 µg/mL (≈ 13.9 µM); against Klebsiella pneumoniae (ATCC 33495, 18 h), 10 µg/mL (≈ 13.9 µM); against Proteus vulgaris (ATCC 13315, 18 h), 10 µg/mL (≈ 13.9 µM). Further, in the assay with Candida albicans, the MIC entry is “inactive”.
Turning to `O=C1/C(=C/c2ccccc2)CC[C@@]12[C@H](c1ccccc1)C(c1ccccc1)=NN2c1ccccc1`, the MIC was 5 µg/mL (≈ 11 µM) in the assay on Staphylococcus aureus (ATCC 25923, 18 h); 2.5 µg/mL (≈ 5.5 µM) in the assay on Enterococcus faecalis (ATCC 29212, 18 h); 2.5 µg/mL (≈ 5.5 µM) in the assay with Streptococcus agalactiae; 5 µg/mL (≈ 11 µM) in the assay on Escherichia coli (ATCC 25922, 18 h); 2.5 µg/mL (≈ 5.5 µM) in the assay with Klebsiella pneumoniae (ATCC 33495, 18 h); 2.5 µg/mL (≈ 5.5 µM) in the assay with Proteus vulgaris (ATCC 13315, 18 h). Further, the MIC entry in the assay with Candida albicans is “inactive”.
